Shown are actives, neighbours in structure and some others; about 2.4% of the full set was active somewhere.
NPY Y1 blocker: antagonists of human neuropeptide Y receptor Y1 | 200,000 compounds, 1% hits | P25929 | HEK293-CNG Y1 cells, membrane potential fluorescence; NPY at EC95, then isoproterenol | inhibition, % at 3.6 µM;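 active = inhibition above the campaign mean inhibition of all tested compounds plus 3 SD, cut at about 20% in these data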;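 also: 0% = DMSO wells given NPY plus isoproterenol and 100% = isoproterenol alone without NPY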
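Benchmarks – high control isoproterenol alone, low control NPY with isoproterenol · Material – HEK293 Y1/CNG channel cell line · Times – dye 3 h, compound 60 min room temperature, stimulation 45 min · Probe or stimulus – NPY (25 nM), isoproterenol (1 µM), Ro 20-1724 (25 µM) · Evaluation – % inhibition of NPY effect · Signal – fluorescence, membrane potential probe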
NPY1 pot ag: potentiators or agonists of human neuropeptide Y receptor Y1 | NPY-Y1 expressing cells, potentiator/agonist activation | activation, % at 3.6 µM | 220,000 compounds, 0.37% hits; in the data active = activation above about 33%, passing the limit was not always enough;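 also: cells stimulated with NPY at EC10 then isoproterenol at EC100; 0% = low agonist plus stimulus and 100% = saturating agonist plus stimulus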
NPY Y2 blocker: antagonists of human neuropeptide Y receptor Y2. P49146. NPY-Y2 expressing cells, antagonist mode. inhibition, % at 2.7 µM. 140,000 compounds, 0.99% hits. AID 793; in the data active = inhibition above about 17%;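 also: 0% = vehicle with agonist challenge and 100% = reference antagonist with challenge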
Target sequence (P49146 whole entry, looked up): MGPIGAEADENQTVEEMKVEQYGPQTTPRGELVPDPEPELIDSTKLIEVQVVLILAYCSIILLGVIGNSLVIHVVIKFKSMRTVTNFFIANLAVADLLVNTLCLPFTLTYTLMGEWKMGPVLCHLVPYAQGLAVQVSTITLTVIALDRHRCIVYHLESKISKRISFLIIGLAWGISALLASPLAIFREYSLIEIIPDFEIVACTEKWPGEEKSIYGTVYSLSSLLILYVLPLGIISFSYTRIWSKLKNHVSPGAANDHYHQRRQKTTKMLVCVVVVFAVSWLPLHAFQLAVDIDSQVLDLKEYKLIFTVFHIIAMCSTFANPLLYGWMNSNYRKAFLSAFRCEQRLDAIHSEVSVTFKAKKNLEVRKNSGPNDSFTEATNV
S1P4 ag: agonists of human S1P4 receptor. O95977. 220,000 compounds, 0.35% hits. activation, % at 4.98 µM. S1P4-expressing cell line, agonist reporter assay; in the data active = activation above about 11%;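 also: 0% = DMSO vehicle and 100% = reference agonist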
S1P4 antag: human S1P4 receptor antagonism; S1P4-expressing cells, antagonist mode, reporter read-out; inhibition, % at 4.98 µM; AID 1510; 220,000 compounds, 0.26% hits; in the data active = inhibition above about 29%;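 also: 0% = wells stimulated with agonist and 100% = vehicle wells without agonist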
NPY-Y2 PAM-ag: potentiates or activates human NPY-Y2 receptor | 220,000 compounds, 0.45% hits | activation, % at 3.6 µM | P49146 | cells expressing NPY-Y2, potentiator/agonist read-out; in the data active = activation above about 27%;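 also: cells stimulated with NPY near EC25 plus isoproterenol at EC100; 0% = vehicle plus submaximal agonist and 100% = vehicle plus saturating agonist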
* hit, by the source's call; x = not tested or not shown; ! = a repeat was not active.

SMILES	NPY Y1 blocker	NPY1 pot ag	NPY Y2 blocker	S1P4 ag	S1P4 antag	NPY-Y2 PAM-ag
COCCNC(=S)Nc1ccc(Cl)c(Cl)c1	-8	21	x	-1	5	19
Cc1ccc(S(=O)(=O)N2CCN(C(=O)N(C)C)CC2)cc1	-1	10	x	-1	-13	10
COc1ccc(-n2cnnc2SCC(=O)N2CCN(c3ccccc3)CC2)cc1	-2	-10	-2	0	-5	8
COc1ccc(OCc2nc(C#N)c(N3CCN(c4ccc(OC)cc4)CC3)o2)cc1	37*	-23	25*	-2	-1	-19
C=CCc1ccccc1OCC(O)CNC (centres undefined)	-21	110*	0	0	-7	101*
CCC(C)(C)NC(=O)C(c1cccn1C)N(Cc1ccc(OC)cc1)C(=O)Cn1nnc2ccccc21 (centres undefined)	52*	-159	53*	-1	-1	-81
Cc1ccc(C(=O)Nn2cnnc2)cc1[N+](=O)[O-]	-1	8	18*	-1	-10	-15
C/C(NC(=O)c1cccs1)=C1\C(=O)C[C@@H]2[C@H]1C2(C)C	22*	-13	5	0	-1	-11
CCCN(CC(=O)Nc1c(C)cccc1CC)C(=O)SCC	19	-27	18*	1	-4	-3
COc1cc(S(=O)(=O)n2cnc(C)c2)ccc1Br	2	1	x	4	-17	-2
CCC1CCCCN1C(=S)Nc1cccc(S(=O)(=O)N(C)C)c1 (centres undefined)	5	8	x	1	-26	2
CCCCN(CC(=O)Nc1c(C)cccc1CC)C(=O)SCC	22*	-17	31*	-5	-14	-13
Cc1nc2sc3c(c2c(=O)n1/N=C/c1ccco1)CCCC3	-14	104*	0	0	3	103*
CN(C)CCOC(c1ccccc1)c1ccccc1	1	107*!	3	0	-14	101*!
O=C(NNC(=O)C(Cl)Cl)c1cnn(-c2ccccc2)c1C(F)(F)F	x	6	x	2	-4	-3
COc1ccc(CCN(C(=S)Nc2ccccc2)C2CC(=O)N(c3ccccc3)C2=O)cc1 (centres undefined)	-2	37	-4	1	-11	37*
COC(=O)CNC(c1ccccc1)c1cc(Br)ccc1NC(C)=O (centres undefined)	20*	-15	x	1	4	-8
O=C(NC1CC(=O)c2sccc21)c1ccc(Cl)cc1Cl (centres undefined)	7	2	x	1	13	-12
COC(=O)c1sccc1NC(=O)COc1ccc(F)cc1Cl	11	1	x	-2	-21	-32
C/C(=N\Nc1ccc(F)cc1)c1ccncc1	-8	13	-1	0	0	11
COC(=O)CNC(c1ccccc1)c1cc(Cl)ccc1NC(=O)c1cccc(Cl)c1 (centres undefined)	34*	-33	28*	1	-13	-24
CC(C)Cn1c(N)c(C(=O)CSc2nc3ccccc3c(=O)n2CCCN2CCOCC2)c(=O)n(C)c1=O	1	-2	x	2	-5	-6
Cn1c(Cc2cccs2)nnc1SCC(=O)N1CCCc2ccccc21	1	11	3	1	-7	-1
CCOc1ccc2c(c1)-c1c(ssc1=S)C(C)(C)N2C(=O)CSC1=NCCS1	-9	49*	-5	1	-5	40*
Cc1nc2sc(C#N)c(N)c2c2c1CCCC2	22*	-84	25*	0	-13	-43
SMILES	NPY Y1 blocker	NPY1 pot ag	NPY Y2 blocker	S1P4 ag	S1P4 antag	NPY-Y2 PAM-ag
Cc1cc2cc(CCNC(=O)C3c4ccccc4Oc4ccccc43)c(=O)[nH]c2cc1C	3	-19	1	0	-9	-2
CC(=O)Oc1c(C)cc(Cl)cc1C(=O)Nc1ccc([N+](=O)[O-])cc1Cl	16	-49	20*	3	-13	25
COc1ccccc1NC(=O)N1CCN(Cc2ccc3c(c2)OCO3)CC1	x	-2	x	-2	-1	5
COc1cc(C#N)ccc1OCC(=O)Nc1cccc(S(=O)(=O)N2CCCC2)c1	-2	-7	x	-2	10	-14
O=C(CNC(=O)c1ccccc1Br)N/N=C/c1ccc(O)cc1	1	14	x	-1	-9	0
COCC(=O)N1CCN(c2ccc([N+](=O)[O-])cc2)CC1	-5	42*	4	1	7	19
CCC(C)(C)n1nnnc1C(c1cc(OC)ccc1OC)N1CCN(Cc2ccccc2)CC1 (centres undefined)	20*	-1	x	0	6	-12
Cc1ccccc1C(=O)N1CCN(c2ccc(NC(=O)c3ccc4c(c3)OCO4)cc2)CC1	-7	45*	x	1	-4	56*
CC(C)c1nn2c(N)c(/C=C3\C=Nc4ccccc43)c(=O)nc2s1	x	9	x	1	-20	11
Cc1ccc2oc(=O)c3cc(C(=O)NCc4ccco4)sc3c2c1	22*	4	45*	-1	-22	1
CCCC(O)(CCC)C(=O)NN(C(=O)CCl)c1ccccc1	1	1	4	0	-5	-8
CC1Cc2ccccc2N1CC(=O)NCc1ccc2c(c1)OCO2 (centres undefined)	7	-6	2	0	-3	-1
CC(C)(C)NS(=O)(=O)c1ccc(NS(=O)(=O)c2ccc(F)cc2)cc1	5	-1	1	2	4	90*
Cc1ccc(N(CC(=O)NCCc2ccc(F)cc2)S(=O)(=O)c2ccc(Cl)c([N+](=O)[O-])c2)c(C)c1	-8	68*	-5	6	2	39*
O=C(Sc1cccc2cccnc12)c1ccc(F)cc1	-4	7	x	1	98*	-1
CC(C)N(C(=O)Cn1c(-c2ccccc2Cl)nc2ccccc21)c1ccccc1	2	-14	5	0	13	-3
COC(=O)/C(=N/Nc1ccccc1)N1CCCc2ccccc21	29*	6	22*	0	1	-13
Nc1nonc1C(=O)NCCNCc1c(OCc2ccccc2F)ccc2ccccc12	34*	-69	50*	2	6	-31
CCCNC(=O)NS(=O)(=O)c1ccc(Cl)cc1	0	-14	-1	2	-13	18
O=C(CN(c1cccc(C(F)(F)F)c1)S(=O)(=O)c1ccc(Cl)c([N+](=O)[O-])c1)NCc1ccccc1	-10	81*	-1	0	21	61*

Compound activity: PubChem, The Scripps Research Institute Molecular Screening Center
